Laboratory results taken from ChEMBL document CHEMBL2176978, “Fragment-based discovery of bromodomain inhibitors part 2: optimization of phenylisoxazole sulfonamides” (J Med Chem, 2012).
≈ marks a conversion by molar mass, not a printed value.

What was measured:
[1] = test system: Blood; assay: Antiinflammatory activity in human whole blood assessed as inhibition of LPS-induced TNFalpha production after 18 to 24 hrs by ELISA; assay type: functional, tissue-based
[2] = target: T1, E3 ubiquitin-protein ligase TRIM33 (Homo sapiens) (UniProt Q9UPN9); assay: Inhibition of His6FLAG-tagged TRIM33 isoform B expressed in Escherichia coli assessed as change in melting temperature at 100 uM by thermal shift assay
T1 sequence (whole entry): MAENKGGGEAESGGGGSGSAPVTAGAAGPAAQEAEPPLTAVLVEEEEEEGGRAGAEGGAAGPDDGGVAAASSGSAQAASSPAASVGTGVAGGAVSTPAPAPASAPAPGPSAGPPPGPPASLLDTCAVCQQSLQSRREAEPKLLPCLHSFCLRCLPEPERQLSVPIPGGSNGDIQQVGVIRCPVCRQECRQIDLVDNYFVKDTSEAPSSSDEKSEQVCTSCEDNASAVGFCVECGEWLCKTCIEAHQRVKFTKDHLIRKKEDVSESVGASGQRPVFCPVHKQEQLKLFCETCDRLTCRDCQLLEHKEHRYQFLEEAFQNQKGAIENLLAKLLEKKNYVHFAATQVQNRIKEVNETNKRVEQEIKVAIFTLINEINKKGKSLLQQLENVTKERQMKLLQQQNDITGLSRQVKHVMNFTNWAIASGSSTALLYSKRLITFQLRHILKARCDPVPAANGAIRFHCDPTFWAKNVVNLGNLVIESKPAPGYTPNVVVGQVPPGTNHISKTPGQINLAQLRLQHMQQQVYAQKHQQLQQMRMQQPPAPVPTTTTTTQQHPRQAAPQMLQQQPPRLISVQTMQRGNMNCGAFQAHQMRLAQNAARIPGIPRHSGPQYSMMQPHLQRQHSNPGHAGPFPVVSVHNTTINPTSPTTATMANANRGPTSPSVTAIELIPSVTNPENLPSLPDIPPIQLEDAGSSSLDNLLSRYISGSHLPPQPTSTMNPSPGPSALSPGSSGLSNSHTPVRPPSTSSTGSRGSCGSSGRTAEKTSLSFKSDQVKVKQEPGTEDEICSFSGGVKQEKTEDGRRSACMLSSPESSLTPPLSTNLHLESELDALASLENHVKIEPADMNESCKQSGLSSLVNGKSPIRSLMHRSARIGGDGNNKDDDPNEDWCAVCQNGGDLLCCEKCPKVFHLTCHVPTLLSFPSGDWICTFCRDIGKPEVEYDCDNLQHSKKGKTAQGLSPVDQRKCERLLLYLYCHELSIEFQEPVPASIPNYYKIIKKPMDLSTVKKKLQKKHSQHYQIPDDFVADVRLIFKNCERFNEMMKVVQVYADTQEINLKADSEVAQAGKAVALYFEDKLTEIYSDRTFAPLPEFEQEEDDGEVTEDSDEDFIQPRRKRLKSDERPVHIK
How it was run: (§1)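 Thermal melt: protein heated with or without 100 μM compound, at least duplicate; Sypro orange at 1:1000 in PBS with 10% glycerol; ramp 1 °C/min, fluorescence read every 0.5 °C; ΔTm reported.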

[3] = target: PH-interacting protein (Homo sapiens) (UniProt Q8WWQ0); assay: Inhibition of His6FLAG-tagged PHIP-BD2 expressed in Escherichia coli assessed as change in melting temperature at 100 uM by thermal shift assay; how it was run: as §1
[4] = target: CREB-binding protein (Homo sapiens) (UniProt Q92793); assay: Inhibition of His6FLAG-tagged CREBBP expressed in Escherichia coli assessed as change in melting temperature at 100 uM by thermal shift assay; how it was run: as §1
[5] = test system: PBMC; assay: Antiinflammatory activity in human PBMC assessed as inhibition of LPS-induced TNFalpha production after 18 to 24 hrs by ELISA; assay type: functional, cell-based
[6] = test system: PBMC; assay: Antiinflammatory activity in human PBMC assessed as inhibition of LPS-induced IL6 production after 18 to 24 hrs by ELISA; assay type: functional, cell-based
[7] = Solubility of the compound at pH 5; assay type: physicochemical; conditions: buffer
[8] = Solubility of the compound at pH 7; assay type: physicochemical; conditions: buffer
[9] = target: T2, Bromodomain-containing protein 4 (Homo sapiens, UniProt O60885); assay: Inhibition of His6FLAG-tagged BRD4-BD12 expressed in Escherichia coli assessed as change in melting temperature at 100 uM by thermal shift assay; how it was run: as §1
[10] = target: T3, Bromodomain-containing protein 2 (Homo sapiens, UniProt P25440); assay: Inhibition of His6FLAG-tagged BRD2-BD12 expressed in Escherichia coli assessed as change in melting temperature at 100 uM by thermal shift assay; how it was run: as §1
Target sequence in this assay (P25440 whole entry, looked up): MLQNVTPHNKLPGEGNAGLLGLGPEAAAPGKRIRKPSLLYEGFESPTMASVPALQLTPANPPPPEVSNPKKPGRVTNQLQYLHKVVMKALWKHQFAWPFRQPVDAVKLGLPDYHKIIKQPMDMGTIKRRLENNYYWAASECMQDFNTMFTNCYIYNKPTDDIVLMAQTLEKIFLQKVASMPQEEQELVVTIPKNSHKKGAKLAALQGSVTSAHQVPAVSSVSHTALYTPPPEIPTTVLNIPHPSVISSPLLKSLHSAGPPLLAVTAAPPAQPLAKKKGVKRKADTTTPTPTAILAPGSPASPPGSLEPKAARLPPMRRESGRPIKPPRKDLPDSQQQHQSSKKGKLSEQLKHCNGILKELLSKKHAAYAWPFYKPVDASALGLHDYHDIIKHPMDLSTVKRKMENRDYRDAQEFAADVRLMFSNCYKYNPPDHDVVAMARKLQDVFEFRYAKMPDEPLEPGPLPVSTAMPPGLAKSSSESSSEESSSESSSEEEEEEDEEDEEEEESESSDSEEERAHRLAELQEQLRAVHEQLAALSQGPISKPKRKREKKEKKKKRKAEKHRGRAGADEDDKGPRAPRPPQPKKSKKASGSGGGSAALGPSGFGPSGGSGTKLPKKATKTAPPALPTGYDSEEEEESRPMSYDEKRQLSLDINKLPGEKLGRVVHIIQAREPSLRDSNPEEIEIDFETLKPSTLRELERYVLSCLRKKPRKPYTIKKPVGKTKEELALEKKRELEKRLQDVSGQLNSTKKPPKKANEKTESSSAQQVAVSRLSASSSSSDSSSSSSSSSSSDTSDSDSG

[11] = target: T3, Bromodomain-containing protein 2; assay: Binding affinity to His6-tagged BRD2 expressed in Escherichia coli by surface plasmon resonance assay
How it was run: (§2)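 SPR with tandem bromodomain (BRD2-BD12 or BRD4-BD12) amine-coupled to CM5 chip after EDC/NHS activation; protein 0.1−2 mg/mL in NaAc pH 4.5−5.5, >5 kRU immobilized, ethanolamine-blocked. Running buffer 50 mM HEPES pH 7.5, 150 mM NaCl.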

[12] = target: T2, Bromodomain-containing protein 4; assay: Inhibition of His6-tagged BRD4-BD12 expressed in Escherichia coli assessed as inhibition of binding to SGRG-K(Ac)-GG-K(Ac)-GLG-K(Ac)-GGA-K(Ac)-RHGSGSK-biotin after 1 hr by TR-FRET assay
[13] = target: T3, Bromodomain-containing protein 2; assay: Inhibition of His6-tagged BRD2 expressed in Escherichia coli assessed as inhibition of binding to SGRG-K(Ac)-GG-K(Ac)-GLG-K(Ac)-GGA-K(Ac)-RHGSGSK-biotin after 1 hr by TR-FRET assay
How it was run: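 TR-FRET competition using tandem bromodomain construct; displacement of a tetra-acetylated biotinylated peptide measured, IC50 reported.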
Target sequence in this assay (P25440 whole entry): as the sequence (P25440 whole entry, looked up) above

[14] = target: T2, Bromodomain-containing protein 4; assay: Binding affinity to His6-tagged BRD4 expressed in Escherichia coli by surface plasmon resonance assay; how it was run: as §2
[15] = target: Bromodomain-containing protein 3 (Homo sapiens, UniProt Q15059); assay: Inhibition of His6-tagged BRD3 expressed in Escherichia coli assessed as inhibition of binding to SGRG-K(Ac)-GG-K(Ac)-GLG-K(Ac)-GGA-K(Ac)-RHGSGSK-biotin after 1 hr by TR-FRET assay
Chain of Bromodomain-containing protein 3 (Q15059 whole entry): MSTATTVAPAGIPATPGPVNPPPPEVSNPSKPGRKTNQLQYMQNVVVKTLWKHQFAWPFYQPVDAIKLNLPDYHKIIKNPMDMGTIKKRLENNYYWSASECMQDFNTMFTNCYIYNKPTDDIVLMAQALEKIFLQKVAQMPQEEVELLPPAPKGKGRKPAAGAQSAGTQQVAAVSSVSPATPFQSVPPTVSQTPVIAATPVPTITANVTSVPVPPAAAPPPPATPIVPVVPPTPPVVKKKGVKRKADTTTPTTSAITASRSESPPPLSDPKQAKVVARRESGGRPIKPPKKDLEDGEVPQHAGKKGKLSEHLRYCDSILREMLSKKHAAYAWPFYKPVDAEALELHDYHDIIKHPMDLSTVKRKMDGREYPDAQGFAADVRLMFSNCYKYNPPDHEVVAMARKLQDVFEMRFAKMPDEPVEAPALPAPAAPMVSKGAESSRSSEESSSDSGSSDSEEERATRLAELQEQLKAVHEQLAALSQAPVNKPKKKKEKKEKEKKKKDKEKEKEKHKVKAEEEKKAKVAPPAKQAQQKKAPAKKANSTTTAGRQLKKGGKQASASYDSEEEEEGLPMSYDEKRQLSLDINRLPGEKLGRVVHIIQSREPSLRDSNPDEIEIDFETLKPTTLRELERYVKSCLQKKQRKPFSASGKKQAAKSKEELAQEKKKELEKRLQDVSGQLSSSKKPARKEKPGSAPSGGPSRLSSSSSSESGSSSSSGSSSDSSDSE

Chain of CREB-binding protein (Homo sapiens) (Q92793 2-2442 limits assumed): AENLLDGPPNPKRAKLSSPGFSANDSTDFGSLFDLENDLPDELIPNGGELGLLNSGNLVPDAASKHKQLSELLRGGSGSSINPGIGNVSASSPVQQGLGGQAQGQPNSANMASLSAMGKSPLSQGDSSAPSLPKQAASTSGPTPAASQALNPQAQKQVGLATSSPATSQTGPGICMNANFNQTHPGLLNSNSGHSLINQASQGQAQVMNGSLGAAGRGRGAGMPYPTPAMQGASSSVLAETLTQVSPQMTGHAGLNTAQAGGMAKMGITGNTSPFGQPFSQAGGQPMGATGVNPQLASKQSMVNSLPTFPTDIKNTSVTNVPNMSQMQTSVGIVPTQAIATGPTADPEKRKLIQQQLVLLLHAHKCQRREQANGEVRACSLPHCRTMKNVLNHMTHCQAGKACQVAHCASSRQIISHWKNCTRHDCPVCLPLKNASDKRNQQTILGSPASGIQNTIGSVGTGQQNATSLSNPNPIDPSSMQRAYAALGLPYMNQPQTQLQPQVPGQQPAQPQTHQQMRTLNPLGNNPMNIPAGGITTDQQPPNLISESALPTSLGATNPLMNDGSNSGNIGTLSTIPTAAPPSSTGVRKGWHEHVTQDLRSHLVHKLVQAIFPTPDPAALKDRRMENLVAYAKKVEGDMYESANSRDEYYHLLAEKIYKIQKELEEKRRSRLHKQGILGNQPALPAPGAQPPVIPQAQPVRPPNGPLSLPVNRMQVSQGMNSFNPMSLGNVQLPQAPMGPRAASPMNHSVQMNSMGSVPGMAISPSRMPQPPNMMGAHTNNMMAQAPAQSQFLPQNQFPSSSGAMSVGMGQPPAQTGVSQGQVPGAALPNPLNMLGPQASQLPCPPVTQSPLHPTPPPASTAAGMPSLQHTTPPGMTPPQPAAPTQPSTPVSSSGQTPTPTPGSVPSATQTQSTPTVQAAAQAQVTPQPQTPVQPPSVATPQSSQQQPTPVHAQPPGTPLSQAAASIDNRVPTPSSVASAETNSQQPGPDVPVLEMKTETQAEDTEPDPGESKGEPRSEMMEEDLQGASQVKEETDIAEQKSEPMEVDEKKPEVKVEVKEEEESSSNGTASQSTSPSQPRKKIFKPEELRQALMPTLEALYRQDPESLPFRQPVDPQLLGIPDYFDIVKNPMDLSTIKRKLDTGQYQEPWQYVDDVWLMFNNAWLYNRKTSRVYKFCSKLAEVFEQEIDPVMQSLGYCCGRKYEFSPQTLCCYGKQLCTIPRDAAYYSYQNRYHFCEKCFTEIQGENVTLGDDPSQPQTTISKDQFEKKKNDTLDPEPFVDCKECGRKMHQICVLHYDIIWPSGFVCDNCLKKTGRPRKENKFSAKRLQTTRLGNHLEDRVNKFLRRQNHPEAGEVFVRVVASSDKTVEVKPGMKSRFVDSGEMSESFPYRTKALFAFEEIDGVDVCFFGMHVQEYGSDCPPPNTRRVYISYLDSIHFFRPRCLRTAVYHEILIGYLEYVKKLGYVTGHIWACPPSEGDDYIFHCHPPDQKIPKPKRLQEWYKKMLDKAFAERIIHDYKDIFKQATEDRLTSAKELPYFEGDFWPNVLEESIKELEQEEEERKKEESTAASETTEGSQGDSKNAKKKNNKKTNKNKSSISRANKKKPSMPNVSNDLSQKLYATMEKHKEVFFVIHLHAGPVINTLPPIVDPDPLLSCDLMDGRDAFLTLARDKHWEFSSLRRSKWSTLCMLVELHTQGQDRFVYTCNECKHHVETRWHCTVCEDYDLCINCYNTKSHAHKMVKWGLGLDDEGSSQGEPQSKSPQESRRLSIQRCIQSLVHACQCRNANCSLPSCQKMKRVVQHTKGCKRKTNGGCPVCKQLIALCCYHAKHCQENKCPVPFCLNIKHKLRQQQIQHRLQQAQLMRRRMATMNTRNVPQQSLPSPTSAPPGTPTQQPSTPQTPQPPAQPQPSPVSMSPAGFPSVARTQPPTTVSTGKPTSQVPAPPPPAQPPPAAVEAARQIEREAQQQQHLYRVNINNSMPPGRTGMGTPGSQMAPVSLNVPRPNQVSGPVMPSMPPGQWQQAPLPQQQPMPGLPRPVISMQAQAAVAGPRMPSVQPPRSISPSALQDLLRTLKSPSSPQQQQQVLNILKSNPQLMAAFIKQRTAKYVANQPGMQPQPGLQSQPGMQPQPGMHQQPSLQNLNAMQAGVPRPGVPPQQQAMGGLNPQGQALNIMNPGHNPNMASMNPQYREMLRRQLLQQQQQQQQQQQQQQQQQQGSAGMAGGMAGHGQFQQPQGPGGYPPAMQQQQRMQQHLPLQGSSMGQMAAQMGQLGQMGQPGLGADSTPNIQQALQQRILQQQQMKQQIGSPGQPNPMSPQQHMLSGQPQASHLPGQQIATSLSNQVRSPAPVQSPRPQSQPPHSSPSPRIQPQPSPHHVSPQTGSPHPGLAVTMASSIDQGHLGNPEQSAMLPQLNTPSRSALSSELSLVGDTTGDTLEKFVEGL

Structure (SMILES)	IC50 [1] [nM]	ΔTm [2] [°C]	ΔTm [3] [°C]	ΔTm [4] [°C]	IC50 ([5]; read-out: IC50) [nM]	IC50 ([5]; read-out: pIC50 (converted)) [nM]	IC50 [6] [nM]	solubility [7] [µg/mL]	solubility [8] [µg/mL]	ΔTm [9] [°C]	ΔTm [10] [°C]	Kd [11] [nM]	RUmax [11] [%]	IC50 [12] [nM]	IC50 [13] [nM]	Kd [14] [nM]	RUmax [14] [%]	IC50 [15] [nM]
Cc1ccc(-c2c(C)noc2C)cc1S(=O)(=O)NC1CCCC1	5000	< 1	< 1	< 1	200	126	3100	< 1	< 1	5	2	–	–	–	–	–	–	–
Cc1noc(C)c1-c1ccc(OCCCN2CCOCC2)c(S(=O)(=O)NC2CCCC2)c1	–	< 1	< 1	1.5	–	–	–	1120 (≈ 2430 µM)	210 (≈ 453 µM)	5	2	3140	34	2600	1500	2750	25	1100
